This is a sample that favours compounds with a hit; in the whole collection about 2.4% have one here.
ARNT TACC3 PPI – disruptors of human ARNT/TACC3 interaction | Q9Y6A5 | AlphaScreen His-ARNT PAS-B/GST-TACC3 binding, luminescence; TACC3 fragment carries E629A point mutation | inhibition, % at 9.99 µM | hit rate 0.66% among 390,000 | AID 623870;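 active = mean inhibition of replicates at least 50% and at least half of replicates each reaching 50%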
Ecoli rRNA inh – selective bacterial rRNA inhibition in E. coli; E. coli WT GFP vs humanized-ribosome RFP mutants, fluorescence, 24 h; active compounds read low; DMSO median 0, no signal -100; GFP signal change (wild-type ribosome), % (test concentration not listed); hit rate 1.6% among 350,000; AID 720706;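 active = significant combined selectivity score with lowered wild-type GFP, culture density cut under 30%, mutant RFP and density less affected; inactive = any of these conditions unmet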
S100A4 MyoIIA – blocks human S100A4 binding to myosin IIA peptide | hit rate 0.14% among 360,000 | S100A4/TAMRA-MyoIIA peptide fluorescence polarization | inhibition, % at 10.7 µM;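 active = mean inhibition of at least 70% across replicates, with every replicate also reaching that level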
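Test system: S100A4 monomer protein; Medium: HEPES pH 7.2 with CaCl2, KCl, NaCl, DTT, Triton; Probe or stimulus: TAMRA-labelled myosin IIA heavy-chain peptide probe, 5 nM; Doses: one dose per compound; Times: polarization read 5 min after assay mix addition, stable 5–60 min; Benchmarks: neutral control DMSO, positive control TFP.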
ERAP1 HTS inh – blocks human ERAP1 aminopeptidase activity | Q9NZ08 | recombinant ERAP1, Leu-AMC fluorescence, 60 min | inhibition, % at 10.7 µM | hit rate 0.15% among 340,000;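 active = mean replicate inhibition of at least 30%, or all replicates individually reaching that 30% level; inactive = mean below 30% and not every replicate reaching it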
Target sequence (Q9NZ08 whole entry, looked up): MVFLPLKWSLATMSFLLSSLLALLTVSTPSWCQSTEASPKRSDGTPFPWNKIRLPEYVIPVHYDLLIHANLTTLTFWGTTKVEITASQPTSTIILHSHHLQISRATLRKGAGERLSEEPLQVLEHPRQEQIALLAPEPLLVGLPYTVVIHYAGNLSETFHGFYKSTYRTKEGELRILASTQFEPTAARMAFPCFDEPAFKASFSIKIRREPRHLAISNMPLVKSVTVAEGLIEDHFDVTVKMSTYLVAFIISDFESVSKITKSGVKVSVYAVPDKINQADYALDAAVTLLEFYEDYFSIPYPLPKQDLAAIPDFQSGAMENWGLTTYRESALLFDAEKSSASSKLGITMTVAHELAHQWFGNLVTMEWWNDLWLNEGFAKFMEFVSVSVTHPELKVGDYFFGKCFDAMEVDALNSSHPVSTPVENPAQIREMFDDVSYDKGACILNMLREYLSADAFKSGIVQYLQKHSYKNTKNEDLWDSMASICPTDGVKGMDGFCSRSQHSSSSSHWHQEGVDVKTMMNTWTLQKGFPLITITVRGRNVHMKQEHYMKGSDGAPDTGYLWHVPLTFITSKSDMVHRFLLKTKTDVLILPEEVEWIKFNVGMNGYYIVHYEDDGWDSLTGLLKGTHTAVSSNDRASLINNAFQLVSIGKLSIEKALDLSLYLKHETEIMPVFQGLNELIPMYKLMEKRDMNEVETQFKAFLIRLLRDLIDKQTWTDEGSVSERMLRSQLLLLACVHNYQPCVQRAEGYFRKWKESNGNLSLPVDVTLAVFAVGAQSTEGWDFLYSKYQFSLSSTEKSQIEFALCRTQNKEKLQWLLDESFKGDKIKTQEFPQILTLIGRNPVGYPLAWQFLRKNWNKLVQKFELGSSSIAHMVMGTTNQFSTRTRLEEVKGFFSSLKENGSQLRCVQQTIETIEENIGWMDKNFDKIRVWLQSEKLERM
CASP6 VEID inh – inhibitors of human caspase-6. P55212. inhibition, % at 12.5 µM. purified caspase-6, Z-VEID-R110 cleavage fluorescence. hit rate 0.53% among 350,000;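 active = mean inhibition across replicates at least about 35%, with every replicate also reaching that limit, limit read from the data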
PGC1a acetyl inh – lowers PGC1a acetylation signal in U2OS cells; AlphaScreen anti-acetyl-lysine; with virally co-expressed GCN5 acetyltransferase; inhibition, % at 15.6 µM; hit rate 0.17% among 350,000; AID 651687;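 active = every replicate shows inhibition of at least 40%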
ARNT Alpha ctr – counter-screen for ARNT/TACC3 inhibitors: AlphaScreen artifacts; shares compounds with ARNT TACC3 PPI; His-ARNT PASB-GST AlphaScreen artifact counter-screen, luminescence; AC50, µM (doses to about 68 µM); hit rate 50% among 1,200; AID 651705;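 active = every separate test run was called active for a drop in luminescence, with AC50 within twice the top valid dose, actives reach about 71 µM in these data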
Each line names hits and unclear results; the compound was inactive in the other large screens (follow-up assays come after a bar, where shown).

COc1cc(CCNc2ccc3nnc(-c4ccccc4)n3n2)cc(OC)c1OC	ARNT TACC3 PPI 56 | ARNT Alpha ctr 68µM
C[C@@H]1CN([C@H](C)CO)C(=O)c2cccc(NC(=O)C3CCCCC3)c2O[C@@H]1CN(C)Cc1ccc(Oc2ccccc2)cc1	S100A4 MyoIIA 143.0
COc1ccc(N=Nc2c(C)n[nH]c2C)cc1	none (no result: PGC1a acetyl inh)
COCC(=O)N1C[C@@H](C)[C@H](OC)CN(C)C(=O)c2ccc(NC(=O)C3CCC3)cc2OC[C@H]1C	none (no result: CASP6 VEID inh)
CCOc1ccc(N(CC(=O)Nc2ccc(OC)cc2OC)S(=O)(=O)c2c(C)[nH]c(=O)[nH]c2=O)cc1	ARNT TACC3 PPI 58 | ARNT Alpha ctr 10µM
Nc1nn(-c2ccccc2)c2ccc([N+](=O)[O-])cc12	Ecoli rRNA inh -21 (no result: PGC1a acetyl inh)
Cc1cc(=O)oc2cc(OC(=O)c3ccccc3)ccc12	none
COc1ccccc1S(=O)(=O)N[C@@H]1CC[C@@H](CCNC(=O)C2CCCCC2)O[C@H]1CO	none
COc1cc(CNCc2ccccn2)ccc1OCc1ccc(Cl)cc1	ARNT TACC3 PPI 53 | ARNT Alpha ctr inactive
Cc1ccc(C2=C(O)C(=O)C(c3ccc(C)cc3)=C(O)C2=O)cc1	none (no result: PGC1a acetyl inh)
COc1ccc(Nc2nc(N)nc(CN3CCOCC3)n2)cc1	ARNT TACC3 PPI 40 (no result: Ecoli rRNA inh, S100A4 MyoIIA, ERAP1 HTS inh, CASP6 VEID inh) | ARNT Alpha ctr inactive
C[C@@H]1CN([C@@H](C)CO)C(=O)c2cccc(NS(=O)(=O)c3ccc(Cl)cc3)c2O[C@H]1CN(C)C	none
CCc1sc(C(=O)Nc2nc(-c3ccccn3)cs2)cc1C	ARNT TACC3 PPI 63.4 (no result: Ecoli rRNA inh, S100A4 MyoIIA, ERAP1 HTS inh, CASP6 VEID inh)
COc1cccc(/C=N/NC(=O)C(=O)NCc2ccco2)c1O	ARNT TACC3 PPI 60 (no result: Ecoli rRNA inh, S100A4 MyoIIA, ERAP1 HTS inh, CASP6 VEID inh)
CN1C(=O)c2cc(NC(=O)C3CCCC3)ccc2OC[C@@H]2O[C@H](CC(=O)O)CC[C@@H]21	none
CN(Cc1ccccc1)C(=O)c1[nH]cnc1C(=O)Nc1ccc(Cl)cc1	none
COc1ccc(Cl)cc1NC(=O)CN(C)C(=O)Cc1ccc(-c2ccccc2)cc1	none
Cc1ccccc1S(=O)(=O)N[C@H]1CC[C@@H](CCNS(=O)(=O)c2cccc(F)c2)O[C@H]1CO	none
C[C@H]1c2cccc(O)c2C(O)=C2C(=O)[C@]3(O)C(O)=C(C(N)=O)C(=O)[C@@H](N(C)C)C3[C@@H](O)C21 (stereo partly drawn)	ARNT TACC3 PPI 36 (no result: Ecoli rRNA inh) | ARNT Alpha ctr inactive
Oc1c(I)cc(I)c2cccnc12	ARNT TACC3 PPI 55 (no result: Ecoli rRNA inh) | ARNT Alpha ctr 50µM
CC(=O)n1cc(N(C(=O)CCl)c2ccccc2)c2ccccc21	none (no result: ERAP1 HTS inh)
COc1ccc2nc(/N=C/c3c(C)[nH]n(-c4ccc(C)cc4)c3=O)sc2c1	ARNT TACC3 PPI 55 (no result: PGC1a acetyl inh) | ARNT Alpha ctr inactive
CC(C)COCc1ccc(O)c2ncccc12	ARNT TACC3 PPI 67, Ecoli rRNA inh -35 | ARNT Alpha ctr 18µM
O=C(N[C@@H]1CC[C@H](CCNS(=O)(=O)c2ccc(F)cc2)O[C@@H]1CO)C1CCOCC1	none
CCOc1cccc(-c2cc(N3CCN(CCO)CC3)n3nccc3n2)c1	none (no result: ARNT TACC3 PPI)
COc1cccc(OC)c1C(=O)NC(=S)Nc1ccc2oc(-c3ccncc3)nc2c1	Ecoli rRNA inh -14.2
CNC[C@H]1Oc2c(NC(C)=O)cccc2C(=O)N(C)C[C@H]1C	none (no result: ARNT TACC3 PPI, S100A4 MyoIIA, ERAP1 HTS inh, CASP6 VEID inh, PGC1a acetyl inh)
CCn1c2ccccc2c2cc([N+](=O)[O-])ccc21	none
Oc1ccc(CN2CCC(Cc3ccccc3)CC2)c2cccnc12	none (no result: ARNT TACC3 PPI, PGC1a acetyl inh) | ARNT Alpha ctr 5µM
CC1CN(Cc2ccc(O)c3ncccc23)CC(C)O1 (stereo not drawn)	none (no result: ARNT TACC3 PPI, Ecoli rRNA inh, S100A4 MyoIIA, ERAP1 HTS inh, CASP6 VEID inh, PGC1a acetyl inh) | ARNT Alpha ctr 4.7µM
CCCNC(=O)Nc1ccc2c(c1)OC[C@H](C)N(C(=O)c1ccccc1F)C[C@@H](C)[C@@H](OC)CN(C)C2=O	ARNT TACC3 PPI 53 | ARNT Alpha ctr inactive
Oc1cc(NCc2ccc(F)cc2)cc2cccnc12	ARNT TACC3 PPI 60 | ARNT Alpha ctr 30µM
